How the values were obtained:
E-selectin = molecular target: T1, E-selectin (Homo sapiens, UniProt P16581); assay: Inhibition of human E-selectin after 2 hrs
T1 sequence (P16581 whole entry): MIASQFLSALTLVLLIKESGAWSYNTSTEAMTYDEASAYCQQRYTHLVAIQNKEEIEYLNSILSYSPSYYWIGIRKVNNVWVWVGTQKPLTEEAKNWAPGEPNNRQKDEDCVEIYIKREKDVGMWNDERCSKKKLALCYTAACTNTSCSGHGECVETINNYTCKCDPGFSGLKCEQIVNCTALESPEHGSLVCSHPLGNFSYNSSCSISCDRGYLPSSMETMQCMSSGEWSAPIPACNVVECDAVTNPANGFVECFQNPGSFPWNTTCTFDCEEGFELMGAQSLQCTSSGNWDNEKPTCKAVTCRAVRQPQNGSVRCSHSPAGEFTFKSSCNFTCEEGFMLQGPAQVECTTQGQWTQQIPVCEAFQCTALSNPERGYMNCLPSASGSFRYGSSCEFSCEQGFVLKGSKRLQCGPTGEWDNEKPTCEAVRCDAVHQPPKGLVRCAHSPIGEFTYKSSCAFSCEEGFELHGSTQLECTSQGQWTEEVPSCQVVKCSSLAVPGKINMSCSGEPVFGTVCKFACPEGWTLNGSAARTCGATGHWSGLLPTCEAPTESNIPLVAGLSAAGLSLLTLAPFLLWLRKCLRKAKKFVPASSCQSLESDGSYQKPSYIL
How it was run: (§1)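 Biotinylated sLeX-tyrosine sulfate polyacrylamide complexed with streptavidin-peroxidase added with compound at varying concentrations (HEPES pH 7.4, 1 mM CaCl2, 1% DMSO), 2 h 37 °C. TMB read-out, OD 450 vs 620 nm.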

HL-60 [1] = assay: Inhibition of attachment of HL60 cells to P-selectin at 109 uM after 5 mins; assay type: functional; conditions: Homo sapiens, HL-60, 5 min
How it was run: (§2)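 Dishes coated with E- or P-selectin/Fc chimera, blocked with BSA, mounted in a parallel flow chamber run recirculating; HL-60 cells at 2.4 million/mL final. Mean inhibition as % of vehicle control from mean cells/field of at least two independent experiments.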

HL-60 [2] = assay: Inhibition of attachment of HL60 cells to E-selectin at 109 uM after 5 mins; assay type: functional; conditions: Homo sapiens, HL-60, 5 min
How it was run: as §2, with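 “final. Cells attached after 5 min continuous flow at calculated shear 1 dyn/cm², with 109 µM compound or DMSO vehicle, counted in five low power fields.” for “final.”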

L-selectin = molecular target: T2, L-selectin (Homo sapiens, UniProt P14151); assay: Inhibition of human L-selectin after 2 hrs; how it was run: as §1
T2 sequence (P14151 whole entry): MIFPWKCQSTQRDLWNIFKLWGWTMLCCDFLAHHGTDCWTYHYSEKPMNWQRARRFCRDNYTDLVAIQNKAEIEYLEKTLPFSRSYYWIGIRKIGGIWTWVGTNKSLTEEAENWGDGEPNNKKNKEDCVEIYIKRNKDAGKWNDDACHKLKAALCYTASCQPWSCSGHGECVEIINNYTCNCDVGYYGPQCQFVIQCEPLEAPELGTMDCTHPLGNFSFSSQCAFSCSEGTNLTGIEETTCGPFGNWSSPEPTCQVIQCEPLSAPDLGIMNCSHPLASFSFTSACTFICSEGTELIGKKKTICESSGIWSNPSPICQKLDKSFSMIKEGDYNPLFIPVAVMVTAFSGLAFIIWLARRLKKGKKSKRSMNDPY

P-selectin = molecular target: T3, P-selectin (Homo sapiens, UniProt P16109); assay: Inhibition of human P-selectin after 2 hrs; how it was run: as §1
T3 sequence (P16109 whole entry): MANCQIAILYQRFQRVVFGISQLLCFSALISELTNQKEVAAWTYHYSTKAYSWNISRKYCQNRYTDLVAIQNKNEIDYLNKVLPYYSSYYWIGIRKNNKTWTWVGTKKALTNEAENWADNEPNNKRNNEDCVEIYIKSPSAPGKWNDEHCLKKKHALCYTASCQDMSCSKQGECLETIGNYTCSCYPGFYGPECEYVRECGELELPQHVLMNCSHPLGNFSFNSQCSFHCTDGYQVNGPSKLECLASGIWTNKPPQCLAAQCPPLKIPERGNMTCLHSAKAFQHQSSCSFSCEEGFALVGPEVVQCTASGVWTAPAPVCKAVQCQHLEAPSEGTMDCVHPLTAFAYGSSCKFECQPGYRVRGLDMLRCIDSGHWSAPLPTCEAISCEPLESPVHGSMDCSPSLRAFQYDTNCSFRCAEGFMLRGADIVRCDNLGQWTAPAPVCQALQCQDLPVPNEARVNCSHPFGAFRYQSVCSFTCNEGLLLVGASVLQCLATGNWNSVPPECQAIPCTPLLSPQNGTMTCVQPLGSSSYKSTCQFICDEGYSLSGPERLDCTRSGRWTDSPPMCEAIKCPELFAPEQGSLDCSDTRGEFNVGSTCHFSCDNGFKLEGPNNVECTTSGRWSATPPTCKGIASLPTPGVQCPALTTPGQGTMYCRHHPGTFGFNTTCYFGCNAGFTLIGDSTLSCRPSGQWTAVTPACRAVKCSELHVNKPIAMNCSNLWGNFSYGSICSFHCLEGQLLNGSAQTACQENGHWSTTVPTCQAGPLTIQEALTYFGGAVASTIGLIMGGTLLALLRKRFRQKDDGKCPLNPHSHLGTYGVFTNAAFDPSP

Compound	IC50 (E-selectin) [µM]	inhibition at 109 µM (HL-60 [1]) [%]	inhibition at 109 µM (HL-60 [2]) [%]	IC50 (L-selectin) [µM]	IC50 (P-selectin) [µM]
O=C(O)Cc1ccc(-c2cccc(NC(=O)c3cccc(-c4ccc(O)c(O)c4O)c3)c2)s1	15.7	93	58	1.1	0.74
Cc1c(NC(=O)Cc2cc(O)c(O)c(O)c2)cccc1C(=O)O			19	> 500	> 500
O=C(Cc1cc(O)c(O)c(O)c1)NCc1ccc(C(=O)O)cc1		20	16		
O=C(O)Cc1ccc(-c2ccccc2NC(=O)CCCc2cc(O)c(O)c(O)c2)s1	52.4			105	53.9
Cc1ccc(C(=O)O)cc1NC(=O)Cc1cc(O)c(O)c(O)c1	> 500	24	22	64.5	42.8
Cc1ccc(C(=O)O)cc1NC(=O)CCc1cc(O)c(O)c(O)c1				4.2	2.9
O=C(O)Cc1ccc(-c2ccccc2NC(=O)/C=C/c2cc(O)c(O)c(O)c2)s1	48.6	23	28	21.3	19.5
O=C(O)Cc1ccc(-c2ccccc2NC(=O)CCCc2ccc(O)c(O)c2O)s1	> 500	47	26	41.7	24.8
O=C(O)Cc1ccc(-c2ccccc2NC(=O)Cc2ccc(O)c(O)c2O)s1	> 500		26		
O=C(O)Cc1cccc(-c2ccccc2OC(=O)c2cc(O)c(O)c(O)c2)c1	> 500	35	16	1.5	0.87
O=C(O)Cc1ccc(-c2ccccc2NC(=O)c2cccc(-c3ccc(O)c(O)c3O)c2)s1		55	61		
O=C(O)Cc1cccc(-c2ccccc2NC(=O)Cc2cc(O)c(O)c(O)c2)c1		22	18		
O=C(O)Cc1cccc(-c2cc(CCCCCCc3ccc(O[C@H]4O[C@H](CO)[C@@H](O)[C@H](O)[C@@H]4O)c(-c4cccc(CC(=O)O)c4)c3)ccc2O[C@H]2O[C@H](CO)[C@@H](O)[C@H](O)[C@@H]2O)c1 [BIMOSIAMOSE]		50	28	> 500	
O=C(O)Cc1ccc(-c2ccccc2NC(=O)Cc2cc(O)c(O)c(O)c2)s1	3.3	11	35	3.1	2.4
O=C(Nc1ccccc1-c1ccc(C(=O)O)s1)c1cccc(-c2ccc(O)c(O)c2O)c1	61.4	98	53	1.6	1.2
O=C(O)c1ccc(O)c(O)c1O	> 500			15.2	
O=C(O)Cc1ccc(-c2ccccc2NC(=O)/C=C/c2ccc(O)c(O)c2O)s1	57.2	56		4.3	3.4
O=C(O)Cc1ccc(-c2ccccc2NC(=O)c2cccc(-c3cc(O)c(O)c(O)c3)c2)s1	> 500	45	32	37.6	21.8
